EBI2 antag = EBI2 receptor antagonists, beta-arrestin recruitment, primary screen, cell-based, luminescence, 7a,25-OHC stimulation, uHTS; G-protein coupled receptor 183 (Homo sapiens), P32249; 7a,25-OHC stimulated; inhibition, % at 5 µM; actives 0.81% (n = 360,000); in the data active = inhibition above about 38%;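 also: enzyme fragment complementation signal reports receptor beta-arrestin coupling in cells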
Target sequence (P32249 whole entry, looked up, the tested form may be a part): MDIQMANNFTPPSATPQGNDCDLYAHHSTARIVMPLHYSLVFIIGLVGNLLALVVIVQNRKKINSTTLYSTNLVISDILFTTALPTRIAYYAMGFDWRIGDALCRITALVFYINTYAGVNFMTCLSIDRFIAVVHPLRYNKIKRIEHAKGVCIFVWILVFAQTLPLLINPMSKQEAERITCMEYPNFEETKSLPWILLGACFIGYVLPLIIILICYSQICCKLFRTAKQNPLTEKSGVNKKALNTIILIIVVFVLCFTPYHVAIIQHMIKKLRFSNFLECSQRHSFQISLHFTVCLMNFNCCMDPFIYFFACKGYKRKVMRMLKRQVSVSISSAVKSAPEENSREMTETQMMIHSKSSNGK
APJ antag = antagonists of human apelin receptor APJ, primary screen, CHO-K1 cells, beta-arrestin complementation, luminescence. AID 2521, 2010. actives 0.32% (n = 330,000). P35414. inhibition, % at 20 µM;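 active = inhibition above about 40% at 20 µM, limit read from the data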;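 also: cells challenged with 10 nM apelin-13 agonist together with compound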
CXCR6 inh = CXCR6 receptor inhibitors, primary screen, cell-based, beta-arrestin, luminescence, CHO-K1 PathHunter, 1536-well; C-X-C chemokine receptor type 6 (Homo sapiens), O00574; inhibition, % at 20 µM; actives 0.36% (n = 360,000); in the data active = inhibition above about 34%, passing the limit was not always enough;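 also: antagonist mode with CXCL16 agonist at 10 nM final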
Target sequence (O00574 whole entry, looked up): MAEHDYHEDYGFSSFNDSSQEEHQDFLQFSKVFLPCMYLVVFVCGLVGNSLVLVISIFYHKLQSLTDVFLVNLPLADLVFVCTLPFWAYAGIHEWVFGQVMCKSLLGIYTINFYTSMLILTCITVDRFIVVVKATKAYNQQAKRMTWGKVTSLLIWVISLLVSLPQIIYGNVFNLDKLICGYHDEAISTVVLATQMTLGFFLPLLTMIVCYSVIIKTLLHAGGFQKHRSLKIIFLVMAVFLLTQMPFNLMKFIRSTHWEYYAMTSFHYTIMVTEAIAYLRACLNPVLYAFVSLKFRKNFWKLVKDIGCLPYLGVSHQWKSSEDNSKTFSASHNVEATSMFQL
CCR6 antagonist = CCR6 receptor antagonists, primary screen, cell-based, CHO-K1, luminescence, beta-arrestin, uHTS. CHO-K1 CCR6 PathHunter beta-arrestin, CCL20-stimulated. inhibition, % at 20 µM. actives 0.49% (n = 340,000);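 active = compounds whose inhibition of the agonist-driven luminescence signal at 20 µM reaches about 50%, limit read from the data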;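 also: cells stimulated with CCL20 at 14 nM final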
APJ agonist = agonists of human apelin receptor APJ, primary screen, CHO-K1 cells, PathHunter beta-arrestin, luminescence. activation, % at 20 µM. actives 0.11% (n = 330,000). P35414. AID 2520, 2010. 0% DMSO wells, 100% apelin;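 active = activation more than six SD over the plate average, tested at 20 µM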
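Assay system: CHO-K1 APJ beta-arrestin complementation cell line / Compound: single test compound dose, 20 µM final, 1% DMSO / Times: overnight seeding, 90 min compound at 25 °C, 1 h detection / Technique: beta-gal luminescence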
APJ antag conf = APJ antagonists blocking beta-arrestin recruitment, confirmation, cell-based, luminescence, single concentration, uHTS hits; AID 2766, 2010; actives 66% (n = 950); antagonist mode; inhibition, % at 20 µM; shares compounds with APJ antag; in the data active = inhibition above about 50%
Hits are given with their value; 0 = inactive; - = no result given. A selection: hits, their analogues and other compounds. The true share with any hit is near 1.5%.

SMILES | EBI2 antag | APJ antag | CXCR6 inh | CCR6 antagonist | APJ agonist | APJ antag conf
Nc1ccc(-c2c3ccc(=O)cc-3oc3cc(O)ccc23)c(C(=O)O)c1 | 0 | 43 | 0 | 0 | 0 | 66
CC(C)c1nc(C#N)c(NN)o1 | 0 | 42 | 0 | 0 | 0 | 66
CCOC(=O)NC(=O)C(=CNc1ccc(C)cc1)C(=O)NC(=O)OCC | 0 | 0 | 0 | 0 | 0 | -
NS(=O)(=O)c1ccc(N=Nc2c[nH]c(=O)c(O)c2)cc1 | 0 | 53 | 44 | 71 | 0 | 90
COc1cc(/C=C2\SC(=S)N(NC(=O)c3ccc(O)c(OC)c3)C2=O)ccc1O | 0 | 61 | 43 | 57 | 0 | 99
COCCNC(=O)C1CCCN(Cc2cccc(C#N)c2)CC1 (stereo not drawn) | 0 | - | 0 | - | - | -
Cc1ccc(S(=O)(=O)N2CCN(C(=O)C(Cc3ccccc3)NC(=O)c3ccccc3)CC2)cc1 (stereo not drawn) | 0 | 0 | 0 | 0 | 0 | -
COc1ccc(NC(=O)COC(=O)CCc2nc3ccccc3c(=O)[nH]2)c(OC)c1 | 0 | 41 | 0 | 0 | 0 | 0
CCSc1nc2ccccc2n1C(=O)/C=C/c1ccc(OC)c(OC)c1 | 0 | 0 | 0 | 0 | 0 | -
CCOc1cc(/C=C2\SC(=S)N(NS(=O)(=O)c3ccc(C)cc3)C2=O)ccc1O | 0 | 41 | 0 | 0 | 0 | 88
COc1ccc(CCN2C(=O)C(Oc3ccccc3C)C2c2ccc3c(c2)OCO3)cc1OC (stereo not drawn) | 0 | 0 | 0 | 0 | 0 | -
COc1cccc(-c2nc(CS(=O)(=O)CC(=O)NCCN3CCOCC3)c(C)o2)c1 | 0 | 0 | 0 | 0 | 0 | -
COc1cc(/C=C2\SC(=S)N(N3CCOCC3)C2=O)ccc1O | 0 | 51 | 40 | 0 | 0 | 70
COc1ccc(NS(=O)(=O)c2cc([N+](=O)[O-])ccc2N/N=C\c2c(C)[nH]c3ccccc23)cc1 | 0 | 75 | 0 | 0 | 0 | 99
Oc1cccc2ccc(/C=C/c3ccccc3Cl)nc12 | 0 | 46 | 0 | 0 | 0 | 82
Cc1c(N2C(=O)/C(=C3/C(=O)N(C)c4ccccc43)SC2=S)c(=O)n(-c2ccccc2)n1C | 0 | 0 | 0 | 0 | 0 | -
COc1ccc(CNC(=O)Cn2cnc3c(NCc4ccccc4)ncnc32)cc1 | 0 | - | 0 | 0 | - | -
O=S(=O)(O)c1ccc(N=Nc2ccccc2)cc1 | 0 | 0 | 0 | 0 | 0 | -
Cc1ccc(C(=O)COC(=O)c2ccncc2)cc1[N+](=O)[O-] | 0 | 46 | 0 | 0 | 0 | 70
CCOC(=O)c1ccc(S(=O)(=O)NNC(=O)c2cccc(N(C)C)c2)cc1 | 0 | 50 | 0 | 0 | 0 | 0
CC(=O)C1=C(c2cccc([N+](=O)[O-])c2)N(C(C)=O)n2c(C)nnc2S1 | 58 | 107 | 0 | 70 | 0 | 154
COc1cc(/C=C2\SC(=S)N(NC(=O)c3cccc(O)c3)C2=O)ccc1O | 0 | 41 | 42 | 56 | 0 | 95
NC(=S)NNC(=S)Nc1ccccc1 | 0 | 41 | 0 | 0 | 0 | 53
CC(C)(C)c1cc2nc(NCCOc3ccccc3)ccn2n1 | 0 | - | 0 | - | - | -
CC(C)=CCC[C@H](C)C[C@@H]1Cc2[nH][nH]c(=O)c2[C@H](c2ccc(F)cc2)O1 | 0 | - | 0 | - | - | -
SMILES | EBI2 antag | APJ antag | CXCR6 inh | CCR6 antagonist | APJ agonist | APJ antag conf
CC(=O)Nc1cc(C(=O)OCC(=O)c2ccc(Cl)cc2Cl)ccc1C | 0 | 52 | 0 | 0 | 0 | 0
Cc1cc(Cl)ccc1C(O)c1ncc(-c2cccc3ccccc23)[nH]1 (stereo not drawn) | 0 | - | 0 | - | - | -
COc1cc(/C=C2/SC(=S)N(c3c(C)n(C)n(-c4ccccc4)c3=O)C2=O)ccc1O | 0 | 53 | 51 | 51 | 0 | 92
O=C(NCc1ccccc1Cl)c1nnc(CS(=O)(=O)c2ccccc2)o1 | 0 | 0 | 0 | 0 | 0 | -
COc1cc(/C=C2\SC(=S)N(NC(=O)c3ccccc3OC)C2=O)ccc1O | 0 | 66 | 50 | 66 | 0 | 100
CCOc1cc(CNc2ccccc2)cc(Br)c1OCC(=O)NC(C)(C)C | 0 | 0 | 0 | 0 | 0 | -
COc1cc(/C=C2/SC(=S)N(Cc3ccccc3)C2=O)ccc1O | 0 | 47 | 0 | 59 | 0 | 103
Clc1ccc(-c2nnnn2-c2ccc(Cl)cc2)cc1 | 0 | 0 | 0 | 0 | 0 | -
Cc1cc([N+](=O)[O-])nn1CC(=O)NNC(=S)Nc1ccc([N+](=O)[O-])cc1 | 0 | 47 | 0 | 0 | 0 | 70
CCCCOc1ccc(C(=O)N/C(=C/C=C/c2ccccc2)C(=O)NCCO)cc1 | 0 | 43 | 0 | 0 | 0 | 0
Cc1cccc(NC(NC(=O)Cc2ccccc2)C(Cl)(Cl)Cl)c1 (stereo not drawn) | 0 | 0 | 0 | 0 | 0 | -
CCCCN1CC(C)(C)Oc2cccc(F)c2S1(=O)=O | 0 | - | 0 | 0 | - | -
O=C(NC(c1ccccc1)c1ccsc1)C1CCN(CCOc2ccc(Cl)cc2Cl)CC1 (stereo not drawn) | 0 | - | 0 | - | - | -
CCCN1C(=O)/C(=C/C=C2\N(CC)c3ccccc3C2(C)C)SC1=S | 0 | 0 | 0 | 0 | 0 | -
COc1ccccc1CCC(=O)Nc1ccc(S(=O)(=O)Nc2ncccn2)cc1 | 0 | - | 0 | - | - | -
CCOc1cccc(/C=C/c2ccc3cccc(O)c3n2)c1OC | 0 | 43 | 0 | 0 | 0 | 72
O=C1/C(=C\c2ccc(O)c(O)c2)SC(=S)N1Cc1ccccc1 | 0 | 56 | 52 | 71 | 0 | 100
CCCCS(=O)(=O)/C=C\C=C/S(=O)(=O)CCCC | 51 | 69 | 78 | 81 | 0 | 89
COC(=O)C[C@H]1CC[C@@H](NC(=O)c2ccncc2)[C@@H](CO)O1 | 0 | - | - | - | - | -
COc1cc(C=C2CN(C)C(=O)C2=O)ccc1O | 0 | - | 0 | - | - | -
O=C(Nc1nc2ccc(F)cc2s1)c1ccccn1 | - | 77 | - | 65 | 0 | 68
O=C(c1cccs1)N(Cc1nc2sc3c(c2c(=O)[nH]1)CCCC3)C1CCCC1 | 0 | 0 | 0 | 0 | 0 | -
CCCCNc1c(-c2cccc(-c3ccc(OC)cc3)c2)nc2cc(C)ccn12 | 0 | 0 | 0 | 0 | 0 | -
COc1cc(Cl)cc(/C=C/c2ccc3cccc(O)c3n2)c1OC | 0 | 41 | 0 | 0 | 0 | 0
CCN(CC(=O)Nc1ccccc1C(F)(F)F)C(=O)c1ccc2[nH]c3c(c2c1)CC(C)CC3 (stereo not drawn) | 0 | 0 | 0 | 0 | 0 | -
CCOc1cc([N+](=O)[O-])cc(/C=N/NC(=O)c2c(-c3ccccc3)noc2C)c1O | 0 | 41 | 0 | 0 | 0 | 0

Source: PubChem BioAssay (Sanford-Burnham Center for Chemical Genomics)
